Eleven compounds from ChEMBL document CHEMBL2331484, “Synthesis and biological evaluation of scopoletin derivatives” (Bioorg Med Chem, 2013) can be followed below.

The structures appear in SMILES notation. pIC50: −log10 of the molar value.

Assay [1] deals with HUVEC. Put plainly: Antiproliferative activity against HUVEC assessed as growth inhibition rate at 10 uM after 24 hrs by MTT assay. To be noted: Homo sapiens, read-out: GI. It is filed as functional. In a few lines:
(§1)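 HUVECs (passages 3–5, primary cord isolates) seeded at 1 × 10⁴ cells/well. Medium replaced with M199 containing 1% FBS plus compound. Viability read by MTT after 24 h. Percent inhibition was calculated from A570 minus A630 of treated versus control wells, and IC50 determined. Triplicate experiments, means ± SEM.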
(Tetrazolium dyes change colour on reduction, which living cells bring about.)

Assay [2] concerns HUVEC. Put plainly: Antiproliferative activity against HUVEC assessed as growth inhibition rate at 100 uM after 24 hrs by MTT assay. It is filed as functional. Conditions: Homo sapiens, read-out: GI. In a few lines:
as §1

In assay [3] the test system is HUVEC. Nature of the assay: Antiproliferative activity against HUVEC assessed as growth inhibition rate after 24 hrs by MTT assay. The assay is classed as functional, cell-based. To be noted: Homo sapiens. In a few lines: as §1

By pIC50 is commonly meant the negative decadic logarithm of the IC50, by convention in mol/L.

For `COc1cc2ccc(=O)oc2cc1OCCCl`, the inhibition of growth at 10 µM in assay [1] was determined as 0.3%. Besides, the inhibition of growth at 100 µM in assay [2] was found to be 3.3%.

In the case of `COc1cc2ccc(=O)oc2cc1OCCN1CCN(C)CC1`, the inhibition of growth at 10 µM in assay [1] was found to be 0%. The inhibition of growth at 100 µM in assay [2] turned out to be 12%.

Turning to `COc1cc2ccc(=O)oc2cc1OCCNC(C)C`, the inhibition of growth at 10 µM in assay [1] was 0.1%. The inhibition of growth at 100 µM in assay [2] came to 0.1%.

Take `COc1cc2ccc(=O)oc2cc1OCC(O)CNC(C)C` (centres undefined): the inhibition of growth at 10 µM in assay [1] stood at 0.1%. The inhibition of growth at 100 µM in assay [2] came to 6.3%.

On to `COc1cc2ccc(=O)oc2cc1OCC(=O)c1ccc(F)cc1`, for which, in assay [1], the inhibition of growth at 10 µM came out at 3.6%. For the same compound, the inhibition of growth at 100 µM in assay [2] is 16.6%.

On to `COc1cc2ccc(=O)oc2cc1OCC(O)CN1CCCC1` (centres undefined), for which, in assay [1], the inhibition of growth at 10 µM worked out at 0.5%. For the same compound, in assay [2], the inhibition of growth at 100 µM came to 0.3%.

Regarding `COc1cc2ccc(=O)oc2cc1OCCBr`, the inhibition of growth at 10 µM in assay [1] stood at 4.9%. For the same compound, the inhibition of growth at 100 µM in assay [2] was 5.6%.

Consider `COc1cc2ccc(=O)oc2cc1OCC(O)CN1CCOCC1` (centres undefined), for which the inhibition of growth at 10 µM in assay [1] turned out to be 0.4%. In addition, the inhibition of growth at 100 µM in assay [2] was 0.1%.

Consider `COc1cc2ccc(=O)oc2cc1OCC(=O)c1ccccc1`, for which the pIC50 in assay [3] is 4.20. For the same compound, the inhibition of growth at 10 µM in assay [1] amounted to 3.4%. Also, the inhibition of growth at 100 µM in assay [2] was 83.6%.

Consider `COc1cc2ccc(=O)oc2cc1OCC1CO1` (centres undefined), for which the pIC50 in assay [3] is 5.28. Further, the inhibition of growth at 10 µM in assay [1] turned out to be 62.2%. The inhibition of growth at 100 µM in assay [2] worked out at 95.5%.

Take `COc1cc2ccc(=O)oc2cc1OCC(=O)c1ccc([N+](=O)[O-])cc1`: the inhibition of growth at 10 µM in assay [1] came out at 4.1%. Further, in assay [2], the inhibition of growth at 100 µM worked out at 27.2%.
